Assay results as given in ChEMBL document CHEMBL1156664, “Frajunolides E-K, briarane diterpenes from Junceella fragilis” (J Nat Prod, 2008).
Values after ≈ are worked out from the molar mass of the structure shown.

Legend:
[1] = Cytotoxicity against human Doay cells by MTT assay; format: functional, cell-based
HEp-2 = assay: Cytotoxicity against human Hep2 cells by MTT assay; format: functional, cell-based
[2] = Antiinflammatory activity against FMLP/CB stimulated human neutrophils assessed as inhibition of superoxide anion generation at 10 ug/mL relative to control; format: functional; settings: Neutrophil
In short: (§1)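 Human neutrophils were isolated by dextran sedimentation and Ficoll centrifugation. Cells were given 0.5 mg/mL ferricytochrome c and 1 mM Ca2+, equilibrated 2 min at 37 °C, then treated with compound for 5 min. CB (1 µg/mL) was added 3 min before 100 nM FMLP for 10 min. Superoxide was measured as SOD-inhibitable ferricytochrome c reduction. Mean ± SEM, n = 3.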

[3] = Antiinflammatory activity against FMLP/CB stimulated human neutrophils assessed as inhibition of elastase release at 10 ug/mL relative to control; format: functional; settings: Neutrophil
In short: (§2)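 Neutrophils were supplemented with 100 µM MeO-Suc-Ala-Ala-Pro-Val-p-nitroanilide at 6 × 10^5/mL, equilibrated 2 min at 37 °C, then given compound for 5 min. They were activated with FMLP (100 nM)/CB (0.5 µg/mL), and A405 was followed continuously. The initial rate is expressed relative to the FMLP/CB-activated DMSO control. Mean ± SEM, n = 3.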

WiDr = assay: Cytotoxicity against human WiDr cells by MTT assay; format: functional, cell-based
HeLa = assay: Cytotoxicity against human HeLa cells by MTT assay; format: functional, cell-based
[4] = Antiinflammatory activity against FMLP/CB stimulated human neutrophils assessed as inhibition of elastase release relative to control; format: functional, cell-based; settings: Neutrophil; in short: as §2
[5] = Antiinflammatory activity against FMLP/CB stimulated human neutrophils assessed as inhibition of superoxide anion generation relative to control; format: functional, cell-based; settings: Neutrophil; in short: as §1

Structure (SMILES)	IC50 [1] [µg/mL]	IC50 (HEp-2) [µg/mL]	inhibition at 10 µg/mL [2] [%]	inhibition at 10 µg/mL [3] [%]	IC50 (WiDr) [µg/mL]	IC50 (HeLa) [µg/mL]	IC50 [4] [µg/mL]	IC50 [5] [µg/mL]
C=C1C[C@H](OC(C)=O)[C@H](OC(C)=O)[C@]2(C)[C@@H](OC(C)=O)/C=C/C(=C)[C@H](Cl)[C@@H]3OC(=O)[C@H](C)[C@@]3(O)[C@@H](OC(C)=O)[C@@H]12 (relative stereo) [FRAJUNOLIDE H]	> 20	> 20	-1.9	0.1	> 20	> 20		
C=C1/C=C\[C@H](OC(=O)COC(=O)CC(C)C)[C@@]2(C)[C@@H](OC(C)=O)CC[C@]3(CO3)[C@@H]2[C@H](OC(C)=O)[C@]2(O)[C@@H](C)C(=O)O[C@H]2[C@H]1Cl (relative stereo) [FRAJUNOLIDE G]	> 20	> 20	-7.5	8.3	> 20	> 20		
C=C1CC[C@H](OC(C)=O)[C@]2(C)[C@@H](OC(=O)COC(=O)CC(C)C)/C=C\C(=C)[C@H](Cl)[C@@H]3OC(=O)[C@H](C)[C@@]3(O)[C@@H](OC(C)=O)[C@@H]12 (relative stereo) [FRAJUNOLIDE K]	> 20	> 20	2.4	8	> 20	> 20		
C=C1C[C@H](OC(C)=O)[C@H](OC(C)=O)[C@]2(C)[C@@H](OC(C)=O)CC/C(C)=C\[C@@H]3OC(=O)[C@H](C)[C@@]3(O)[C@@H](OC(C)=O)[C@@H]12 (relative stereo) [FRAJUNOLIDE E]	> 20	> 20			> 20	> 20	27.4 (≈ 49.8 µM)	17.5 (≈ 31.8 µM)
CC[C@@]1(O)C(=O)OCc2c1cc1n(c2=O)Cc2cc3ccccc3nc2-1 [CAMPTOTHECIN]	0.08 (≈ 0.23 µM)	0.02 (≈ 0.0574 µM)			0.07 (≈ 0.201 µM)	0.19 (≈ 0.545 µM)		
O=c1c(-c2ccc(O)cc2)coc2cc(O)cc(O)c12 [GENISTEIN]			65	51.6				
C=C1/C=C/[C@H](OC(C)=O)[C@@]2(C)[C@@H](OC(C)=O)[C@@H](OC(C)=O)C[C@]3(CO3)[C@@H]2[C@H](OC(C)=O)[C@]2(O)[C@@H](C)C(=O)O[C@H]2[C@H]1Cl (relative stereo) [FRAJUNOLIDE I]	> 20	> 20	-10.3	18.2	> 20	> 20		
C=C1C[C@H](OC(C)=O)[C@H](OC(C)=O)[C@]2(C)[C@@H](OC(C)=O)C[C@@]3(O)O[C@]4([C@@H](C)C(=O)O[C@H]4[C@@H](Cl)C3=C)[C@@H](OC(C)=O)[C@@H]12 (relative stereo) [FRAJUNOLIDE F]	> 20	> 20	7.4	10.4	> 20	> 20		
C=C1[C@@H]2[C@H](OC(C)=O)[C@@]3(O)[C@H](/C=C(/C)CC[C@H](OC(C)=O)[C@@]2(C)[C@@H](OC(C)=O)C[C@H]1OC(=O)CC)OC(=O)[C@@H]3C (relative stereo) [FRAJUNOLIDE J]	> 20	> 20	20.1	19.9	> 20	> 20		
